Laboratory results published in ChEMBL document CHEMBL1287649, “Synthesis and anti-tubercular and antimicrobial activities of some 2r,4c-diaryl-3-azabicyclo[3.3.1]nonan-9-one N-isonicotinoylhydrazone derivatives” (2010).

Tests used:
[1] = tested on: Mycobacterium tuberculosis; experiment: Antitubercular activity against isoniazid-resistant Mycobacterium tuberculosis assessed as reduction of relative light unit at 2 ug/ml after 72 hrs by luciferase reporter phage assay relative to control; format: functional; parameters: scale not given: the % may be the effect or the level left
Procedure, shortened: (§1)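 Luciferase reporter phage assay. Luminescence (RLU) integrated for 10 s on a luminometer, in duplicate per sample and averaged. Percent RLU reduction calculated against untreated control. Run repeated if the control mean RLU was below 1000.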

[2] = tested on: Mycobacterium tuberculosis; experiment: Antitubercular activity against isoniazid-resistant Mycobacterium tuberculosis assessed as reduction of relative light unit at 1 ug/ml after 72 hrs by luciferase reporter phage assay relative to control; format: functional; parameters: scale not given: the % may be the effect or the level left; procedure, shortened: as §1

O=C(N/N=C1\C2CCCC1[C@H](c1ccc(Cl)cc1)N[C@@H]2c1ccc(Cl)cc1)c1ccncc1
Activity [1]: 73.28%
Activity [2]: 63.61%

O=C(N/N=C1\C2CCCC1[C@H](c1ccccc1)N[C@@H]2c1ccccc1)c1ccncc1
Activity [1]: 77.52%
Activity [2]: 69.6%

Cc1ccc([C@H]2N[C@@H](c3ccc(C)cc3)C3CCCC2/C3=N\NC(=O)c2ccncc2)cc1
Activity [1]: 71.07%
Activity [2]: 62.3%

COc1ccc([C@H]2N[C@@H](c3ccc(OC)cc3)C3CCCC2/C3=N\NC(=O)c2ccncc2)cc1
Activity [1]: 74.19%
Activity [2]: 67.07%

O=C(N/N=C1\C2CCCC1[C@H](c1ccc(F)cc1)N[C@@H]2c1ccc(F)cc1)c1ccncc1
Activity [1]: 75.08%
Activity [2]: 67.63%

COc1cccc([C@H]2N[C@@H](c3cccc(OC)c3)C3CCCC2/C3=N\NC(=O)c2ccncc2)c1
Activity [1]: 78.33%
Activity [2]: 69.18%

O=C(N/N=C1\C2CCCC1[C@H](c1cccc(Cl)c1)N[C@@H]2c1cccc(Cl)c1)c1ccncc1
Activity [1]: 75.83%
Activity [2]: 65.42%

NNC(=O)c1ccncc1 [ISONIAZID]
Activity [1]: 95.85%
Activity [2]: 89.65%
